Measured values: publication PMC5299031 (Structure (London, England : 1993), 2017)
Ends that are not written are not given here. * marks the point of attachment. FITC = O=C1OC2(c3ccc(O)cc3Oc3cc(O)ccc32)c2ccc(NC(=S)*)cc21

Assays:
[1] = tested on: STK40 kinase-homology domain (aa 22–339); experiment: Thermal shift assay; format: binding, human; details: summary statement (Highlights)
[2] = tested on: partially purified full-length STK40; details: single ATP concentration (0.2mM); ref Murphy et al., 2014; cited from earlier work
COP1 WD40 domain = experiment: Flag-immunoprecipitation; format: cell-based, human; details: 293T cells; anti-Flag IP, western blot anti-COP1; Figure 1C lanes 6–8
[3] = target: T1, purified human COP1 WD40 β propeller (386-731) (human, UniProt Q8NHY2 386-731); experiment: fluorescence polarisation
[4] = target: T1, purified human COP1 WD40 β propeller …; experiment: fluorescence polarisation; remark: listed apart in the source
[5] = target: COP1 WD40 domain (386–731); format: binding, human; details: same competition assay; 25 nM FITC-peptide, 1500 nM COP1 WD40 (386–731)
endogenous COP1 = experiment: Flag-immunoprecipitation in 293T cells: endogenous COP1; format: cell-based, human; details: anti-Flag IP, western blot anti-COP1, Figure 1C, black arrow
Outline: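 Human 293T cells grown in standard medium were transiently transfected with Flag-tagged STK40 constructs in pcDNA3.0 plus COP1 in pTriEx1.1. Lysates and eluates were run on 4–20% gradient gels and immunoblotted for Flag and COP1.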

T1 sequence (Q8NHY2 386-731): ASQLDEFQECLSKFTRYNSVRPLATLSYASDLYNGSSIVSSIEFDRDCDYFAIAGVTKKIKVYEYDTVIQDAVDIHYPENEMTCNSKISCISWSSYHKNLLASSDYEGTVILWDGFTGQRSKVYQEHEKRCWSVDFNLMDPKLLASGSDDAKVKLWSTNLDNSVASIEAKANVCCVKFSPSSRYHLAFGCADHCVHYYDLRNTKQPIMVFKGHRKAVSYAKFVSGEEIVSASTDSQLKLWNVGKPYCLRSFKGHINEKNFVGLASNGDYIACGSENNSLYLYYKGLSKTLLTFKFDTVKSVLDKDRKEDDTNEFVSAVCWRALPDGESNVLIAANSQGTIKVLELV

Molecule: Nc1ncnc2c1ncn2[C@@H]1O[C@H](COP(=O)(O)OP(=O)(O)OP(=O)(O)O)[C@@H](O)[C@H]1O [ATP]
- ATP binding by STK40 kinase homology domain [1]: does not bind ATP
- ATP binding by full-length STK40 [2]: no ATP binding

Molecule: SSLSGPLQVVPDI [12 residue peptide fused to GFP]
- association with / recovery of COP1 WD40 domain (COP1 WD40 domain): recovers the COP1 WD40 domain, but less efficiently than full-length STK40

B1: KHD: construct of STK40 containing only the central kinase homology domain (KHD) (protein)
chain: SGISGNNAKRAGPFILGPRLGNSPVPSIVQCLARKDGTDDFYQLKILTLEERGDQGIESQEERQGKMLLHTEYSLLSLLHTQDGVVHHHGLFQDRTCEIVEDTESSRMVKKMKKRICLVLDCLCAHDFSDKTADLINLQHYVIKEKRLSERETVVIFYDVVRVVEALHQKNIVHRDLKLGNMVLNKRTHRITITNFCLGKHLVSEGDLLKDQRGSPAYISPDVLSGRPYRGKPSDMWALGVVLFTMLYGQFPFYDSIPQELFRKIKAAEYTIPEDGRVSENTVCLIRKLLVLDPQQRLAAADVLEALSAIIASWQSLS
modifications: left off: His tag, N-terminal, cleaved
- association with / recovery of COP1 WD40 domain (COP1 WD40 domain): unable to recover detectable quantities of the COP1 WD40 domain

B2: STK40 peptide FITC-SSLSGPLQVVPD (peptide)
peptide: {FITC}-SSLSGPLQVVPD
- Kd [3]: 3100 ± 600 nM

B3: purified STK40 KHD+20 (22-359) (domain or fragment, human, UniProt Q8N2I9 22-359, looked up)
chain: SGISGNNAKRAGPFILGPRLGNSPVPSIVQCLARKDGTDDFYQLKILTLEERGDQGIESQEERQGKMLLHTEYSLLSLLHTQDGVVHHHGLFQDRTCEIVEDTESSRMVKKMKKRICLVLDCLCAHDFSDKTADLINLQHYVIKEKRLSERETVVIFYDVVRVVEALHQKNIVHRDLKLGNMVLNKRTHRITITNFCLGKHLVSEGDLLKDQRGSPAYISPDVLSGRPYRGKPSDMWALGVVLFTMLYGQFPFYDSIPQELFRKIKAAEYTIPEDGRVSENTVCLIRKLLVLDPQQRLAAADVLEALSAIIASWQSLSSLSGPLQVVPDIDDQMSNAD
- Ki [4]: 1200 ± 100 nM

B4: KHD containing a C-terminal extension of 20 amino acids: KHD containing a C-terminal extension of 20 amino acids encompassing the COP1-binding peptide (protein)
chain: SGISGNNAKRAGPFILGPRLGNSPVPSIVQCLARKDGTDDFYQLKILTLEERGDQGIESQEERQGKMLLHTEYSLLSLLHTQDGVVHHHGLFQDRTCEIVEDTESSRMVKKMKKRICLVLDCLCAHDFSDKTADLINLQHYVIKEKRLSERETVVIFYDVVRVVEALHQKNIVHRDLKLGNMVLNKRTHRITITNFCLGKHLVSEGDLLKDQRGSPAYISPDVLSGRPYRGKPSDMWALGVVLFTMLYGQFPFYDSIPQELFRKIKAAEYTIPEDGRVSENTVCLIRKLLVLDPQQRLAAADVLEALSAIIASWQSLSSLSGPLQVVPDIDDQMSNAD
modifications: left off: His tag, N-terminal, cleaved
- apparent Ki relative to isolated STK40 peptide (in words) [5]: lower apparent Ki than the isolated peptide

B5: Full-length STK40: N-terminal Flag-tagged full-length STK40 (FLAG, HA tags in HeLa tandem IP) (protein)
chain: MKRRASDRGAGETSARAKALGSGISGNNAKRAGPFILGPRLGNSPVPSIVQCLARKDGTDDFYQLKILTLEERGDQGIESQEERQGKMLLHTEYSLLSLLHTQDGVVHHHGLFQDRTCEIVEDTESSRMVKKMKKRICLVLDCLCAHDFSDKTADLINLQHYVIKEKRLSERETVVIFYDVVRVVEALHQKNIVHRDLKLGNMVLNKRTHRITITNFCLGKHLVSEGDLLKDQRGSPAYISPDVLSGRPYRGKPSDMWALGVVLFTMLYGQFPFYDSIPQELFRKIKAAEYTIPEDGRVSENTVCLIRKLLVLDPQQRLAAADVLEALSAIIASWQSLSSLSGPLQVVPDIDDQMSNADSSQEAKVTEECSQYEFENYMRQQLLLAEEKSSIHDARSWVPKRQFGSAPPVRRLGHDAQPMTSLDTAILAQRYLRK
modifications: left off: Flag, N-terminal, kept
- immunoprecipitation with endogenous COP1 (endogenous COP1): immunoprecipitates with endogenous COP1
